Here are results for eleven compounds from ChEMBL document CHEMBL1124580, “Opioid agonist and antagonist activities of peripherally selective derivatives of naltrexamine and oxymorphamine” (J Med Chem, 1989).

A value given as a limit tells only on which side of the number the result lay.

For assay [1], the species on record is Cavia porcellus. Put plainly: Antagonistic activity against morphine in guinea pig ileal longitudinal muscle(GPI) preparation. Format: functional, Muscle tissue. An outline of the steps: (§1)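 Guinea pig ileal longitudinal muscle, electrically stimulated twitch. Antagonism measured against morphine. Ke = [antagonist]/(IC50 ratio − 1); the IC50 ratio is morphine IC50 with antagonist over its control IC50 in the same preparation. Values are means ± SE, with number of experiments.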

The species entered for assay [2] is Cavia porcellus. In words: Maximum percent inhibition of electrically stimulated twitch in guinea pig ileal longitudinal muscle(GPI) preparation. Format: functional. As to conditions: Muscle tissue. An outline of the steps:
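Guinea pig ileal longitudinal muscle, electrically stimulated. Maximum percent inhibition of the twitch determined at 1 μM. Values are means ± SE, with number of experiments.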

For assay [3], the species on record is Cavia porcellus. In words: Antagonistic activity against morphine in guinea pig ileal longitudinal muscle(GPI) preparation; Agonism was too strong to test for antagonism. Format: functional. As to conditions: Muscle tissue, filed as agonist. An outline of the steps: as §1
A short description of assay [4]: Antagonistic potency, 120 min after […] administration of compound (91.7 u mol/kg), in mice (tail flick assay). Format: functional. The procedure, abridged:
(§2)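 Male Swiss–Webster mice, tail-flick antinociception. Morphine given sc and tested 30 min after injection. Antagonist given icv (0.01 nmol), iv (18.3 μmol/kg) or po (91.7 μmol/kg), timed so both drugs were at peak (antagonist peaks 60, 90 and 120 min).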

In assay [5] the test system is Mus musculus. In words: Antagonistic potency, 120 min after […] administration of compound (91.7u mol/kg), in mice (tail flick assay). As to conditions: 2 h. Format: functional. The procedure, abridged: as §2
The nature of assay [6]: Antagonistic potency, 90 min after intravenous administration of compound (18.3 u mol/kg), in mice (tail flick assay). Format: functional. The procedure, abridged:
as §2
In general terms: Hot-plate and tail-flick tests time the reaction to a heat stimulus.

The test system of assay [7] is Mus musculus. In words: Peak effect of agonistic potency 10 min after intracerebro ventricular administration, in mice (acetic acid writhing assay). Format: functional. An outline of the steps: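 Mouse acetic acid writhing assay. Compound given icv or po. […] Expressed as nmol/mouse (icv) or […] (po).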
A short description of assay [8]: Antagonistic potency,60 min after intracerebro ventricular administration of compound ([…]), in mice (tail flick assay). Format: functional. The procedure, abridged: as §2
The test system of assay [9] is Mus musculus. In words: Antagonistic potency, 90 min after […] administration of compound (18.3 u mol/kg), in mice (tail flick assay). The class given is functional. The settings on record: 1.5 h. An outline of the steps:
as §2

The subject of assay [10] is Mus musculus. Put plainly: Antagonistic potency, 60 min after intracerebro ventricular administration of compound (0.01n mol), in mice (tail flick assay). Format: functional. The settings on record: central, 1 h. An outline of the steps: as §2
The subject of assay [11] is Mus musculus. In words: Dose required to produce equivalent antagonism of morphine activity after peroral administration of compound. The class given is functional. The procedure, abridged: (§3)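 Mouse tail-flick assay against sc morphine. Antagonist dosed icv, iv or po. Equiactive dose calculated as the dose required to double the morphine ED50, [dose/(DR − 1)]. icv doses were also expressed per kg body weight.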

The subject of assay [12] is Mus musculus. In words: Dose required to produce equivalent antagonism of morphine activity after intravenous administration of compound. Format: functional. The procedure, abridged: as §3
Assay [13] can be described thus: (§4) Potency against opioid receptor relative to morphine. Format: functional. An outline of the steps:
(§5)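 Guinea pig ileal longitudinal muscle, electrically stimulated twitch. Agonist potency taken as IC50 for twitch inhibition and as potency ratio relative to morphine (morphine = 1). Values are means ± SE, with number of experiments.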

Assay [14] relates to Mus musculus. Put plainly: Peak antinociceptive potency of compound, 40 min after intracerebro ventricular administration nto mice. The class given is functional. An outline of the steps: (§6)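 Male Swiss–Webster mice, tail-flick antinociception. Compounds given icv, iv or po, with ED50 taken at peak effect. Some ED50s were estimated from two dose levels. Where drug was insufficient, an approximate range was based on one dose level.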

For assay [15], the system named is Mus musculus. In words: Peak antinociceptive potency of compound, 60 min after peroral administration into mice. The class given is functional. As to conditions: po, 1 h. The procedure, abridged:
as §6

Assay [16] relates to Mus musculus. In words: Peak antinociceptive potency of compound, 40 min after intravenous administration into mice. The class given is functional. An outline of the steps: as §6
In assay [17] the target is T1, Opioid receptors; mu/kappa/delta (Homo sapiens, UniProt P41145+P41143+P35372). Put plainly: Opioid receptor agonistic potency in guinea pig ileal longitudinal muscle(GPI) preparation. The class given is functional, Cavia porcellus. The settings on record: target entry is the homologue from another species. The procedure, abridged:
as §5

In assay [18] the test system is Mus musculus. Put plainly: Peak antinociceptive potency of compound, 20 min after intracerebro ventricular administration into mice. Format: functional. The procedure, abridged:
as §6

The subject of assay [19] is Mus musculus. In words: Peak antinociceptive potency of compound, 20 min after intravenous administration into mice. The class given is functional. An outline of the steps: as §6
The target of assay [20] is T1, Opioid receptors; mu/kappa/delta. Described as §4. The class given is functional. The settings on record: Cavia porcellus. An outline of the steps: as §5
Assay [21] has as its system Mus musculus. Put plainly: Peak antinociceptive potency of compound, 40 min after intracerebro ventricular administration into mice. The class given is functional. An outline of the steps:
as §6

T1 sequence (P35372 whole entry, looked up): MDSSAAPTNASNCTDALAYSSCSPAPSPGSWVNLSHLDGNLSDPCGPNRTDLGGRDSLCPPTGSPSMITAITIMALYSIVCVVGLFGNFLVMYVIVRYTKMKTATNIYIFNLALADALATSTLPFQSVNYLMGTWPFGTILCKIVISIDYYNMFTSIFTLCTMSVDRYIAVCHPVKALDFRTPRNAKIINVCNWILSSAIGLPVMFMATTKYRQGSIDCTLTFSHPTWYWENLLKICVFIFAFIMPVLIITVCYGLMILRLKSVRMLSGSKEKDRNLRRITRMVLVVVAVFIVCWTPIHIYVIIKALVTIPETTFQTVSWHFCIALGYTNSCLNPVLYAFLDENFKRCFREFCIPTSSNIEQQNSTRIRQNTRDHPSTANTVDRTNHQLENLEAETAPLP
T1 sequence (P41143 whole entry, looked up): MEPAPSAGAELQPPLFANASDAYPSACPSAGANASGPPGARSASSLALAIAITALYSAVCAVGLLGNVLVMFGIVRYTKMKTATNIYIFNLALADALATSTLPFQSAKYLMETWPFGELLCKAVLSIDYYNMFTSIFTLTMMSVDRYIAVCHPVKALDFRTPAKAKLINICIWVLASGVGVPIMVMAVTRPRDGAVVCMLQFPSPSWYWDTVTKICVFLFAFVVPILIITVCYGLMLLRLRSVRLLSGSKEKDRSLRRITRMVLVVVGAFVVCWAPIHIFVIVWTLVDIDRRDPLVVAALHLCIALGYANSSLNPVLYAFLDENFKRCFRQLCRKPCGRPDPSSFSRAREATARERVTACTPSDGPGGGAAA
T1 sequence (P41145 whole entry, looked up): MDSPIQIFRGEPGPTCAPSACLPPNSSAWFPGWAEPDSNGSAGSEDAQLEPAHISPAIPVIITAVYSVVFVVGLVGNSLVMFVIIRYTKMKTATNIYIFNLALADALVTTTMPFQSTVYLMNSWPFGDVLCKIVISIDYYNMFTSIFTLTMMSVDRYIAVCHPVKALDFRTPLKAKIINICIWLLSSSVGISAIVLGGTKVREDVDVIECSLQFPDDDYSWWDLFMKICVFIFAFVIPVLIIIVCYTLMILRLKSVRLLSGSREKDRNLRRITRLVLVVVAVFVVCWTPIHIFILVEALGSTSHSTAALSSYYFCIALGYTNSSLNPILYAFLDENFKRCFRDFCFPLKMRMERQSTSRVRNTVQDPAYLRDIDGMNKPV

What is called IC50 is the concentration needed to halve the response being measured. Low values mean higher potency, high ones lower potency. For the compound `O=C(O)/C=C/C(=O)NC1CC[C@@]2(O)[C@H]3Cc4ccc(O)c5c4[C@@]2(CCN3CC2CC2)[C@H]1O5` (some centres not stated), the Ke in the assay filed under Cavia porcellus [1] is on record as 8.4 nM. Also, in the assay filed under Cavia porcellus [2], the IC50 stood at 0.006 µM.

Regarding `O=C(O)CCCC(=O)NC1CC[C@@]2(O)[C@H]3Cc4ccc(O)c5c4[C@@]2(CCN3CC2CC2)[C@H]1O5` (some centres not stated), the Ke in the assay listed under Cavia porcellus [1] was 28 nM. Further, the IC50 in the assay listed under Cavia porcellus [2] is 0.041 µM.

`NC(CC(=O)O)C(=O)NC1CC[C@@]2(O)[C@H]3Cc4ccc(O)c5c4[C@@]2(CCN3CC2CC2)[C@H]1O5` (some centres not stated): the Ke result in the assay filed under Cavia porcellus [3] is reported as “Agonism was too strong to test for antagonism”. The Dose ratio in assay [4] amounted to 3; in [6] it was 12.2; in assay [8], 4.2. Besides, the ED50 in the assay with Mus musculus [5] was found to be 41.4 µmol/kg; with Mus musculus [7], 0.024 nM mouse-1; with Mus musculus [9] it was 168 µmol/kg; in the assay on Mus musculus [10], 58 µmol/kg. Besides, the Dose in the assay with Mus musculus [11] stood at 45.85 µM/kg; with Mus musculus [12] it was 1.63 µM/kg. In the assay listed under Cavia porcellus [2], this compound returned an IC50 of 0.0074 µM.

In the case of `CN1CC[C@]23c4c5ccc(O)c4O[C@H]2C(NC(=O)CCC(=O)O)CC[C@@]3(O)[C@H]1C5` (some centres not stated), the Ratio in [13] is 1.6. In addition, the figures for the ED50 in the assay with Mus musculus [14], in the assay with Mus musculus [15] and in the assay with Mus musculus [16] were 0.27 nM mouse-1, 30.3 µmol/kg and 9.8 µmol/kg, respectively. The compound further returned an IC50 in assay [17] of 0.144 µM.

`O=C(O)CCC(=O)NC1CC[C@@]2(O)[C@H]3Cc4ccc(O)c5c4[C@@]2(CCN3CC2CC2)[C@H]1O5` (some centres not stated) came in with a Ke in the assay filed under Cavia porcellus [1] of 24.8 nM. In the assay filed under Cavia porcellus [2], this compound yielded an IC50 of 0.056 µM.

For the compound `CN1CC[C@]23c4c5ccc(O)c4O[C@H]2C(NC(=O)/C=C/C(=O)O)CC[C@@]3(O)[C@H]1C5` (some centres not stated), the Ratio in [13] was determined as 1.5. Besides, the IC50 in assay [17] amounted to 0.13 µM.

Take `CN1CC[C@]23c4c5ccc(O)c4O[C@H]2C(NC(=O)/C=C\C(=O)O)CC[C@@]3(O)[C@H]1C5` (some centres not stated): the Ratio in assay [13] came out at 2.6. The values for the ED50 with Mus musculus [18], in the assay with Mus musculus [15] and in the assay on Mus musculus [19] were 0.17 nM mouse-1, 20 µmol/kg and 11 µmol/kg, respectively. In [17], the IC50 was found to be 0.039 µM.

With `O=C(O)COCC(=O)NC1CC[C@@]2(O)[C@H]3Cc4ccc(O)c5c4[C@@]2(CCN3CC2CC2)[C@H]1O5` (some centres not stated), the Ke in the assay filed under Cavia porcellus [1] is on record as 6.2 nM. It took 0.038 µM to reach half-maximal inhibition in the assay filed under Cavia porcellus [2] (IC50).

In the assay filed under Cavia porcellus [1], `O=C(O)CNC1CC[C@@]2(O)[C@H]3Cc4ccc(O)c5c4[C@@]2(CCN3CC2CC2)[C@H]1O5` (some centres not stated) returned a Ke of 24.4 nM. In the assay filed under Cavia porcellus [2], this compound yielded an IC50 of 0.037 µM.

With `CN1CC[C@]23c4c5ccc(O)c4O[C@H]2C(NC(=O)C(N)CC(=O)O)CC[C@@]3(O)[C@H]1C5` (some centres not stated), the Ratio in assay [13] worked out at 6.1. Further, the results for the ED50 in the assay with Mus musculus [18] and in the assay with Mus musculus [16] were 1110.44 nM mouse-1 and under 20 µmol/kg, respectively. In addition, the IC50 in assay [17] was 0.031 µM.

As to `CN1CC[C@]23c4c5ccc(O)c4O[C@H]2C(NC(=O)COCC(=O)O)CC[C@@]3(O)[C@H]1C5` (some centres not stated), in [20], the Ratio came to 3.1. Besides, the ED50 was over 25 µmol/kg with Mus musculus [15], 0.25 nM mouse-1 in the assay with Mus musculus [21] and under 20 µmol/kg in the assay on Mus musculus [16]. The same compound came in with an IC50 in assay [17] of 0.027 µM.
